The values that follow come from ChEMBL document CHEMBL1687814, “Testing nucleoside analogues as inhibitors of Bacillus anthracis spore germination in vitro and in macrophage cell culture” (Antimicrob Agents Chemother, 2010).

SMILES strings stand for the structures.

Series [1] deals with J774.A1. Nature of the series: Cytotoxicity against mouse J774A1 cells. The format is cell-based. The gist of the method:
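Uninfected J774A.1 macrophages, seeded at 8 × 10^5 cells/ml in serum-free DMEM, were given analogues at various final concentrations. Necrosis was assessed by 20 μM propidium iodide fluorescence at 617 nm, in parallel with the infected wells.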

Series [2] deals with Bacillus anthracis. Nature of the series: Antibacterial activity against Bacillus anthracis Sterne 34F2 infected in mouse J774A.1 cells assessed as protection against bacteria-induced cytotoxicity using propidium iodide staining after 3 hrs measured every hours for up to 7 hrs. The series is classed as functional, organism-based.
The test system of series [3] is Bacillus anthracis. Nature of the series: Inhibition of inosine/L-alanine-induced Bacillus anthracis Sterne 34F2 spore germination pretreated for 15 mins before inosine/L-alanine challenge. The series is classed as functional, organism-based.
[4] abbreviates: Bacillus anthracis, Sterne 34F2, read-out: IC50.
Setting [5] is: Bacillus anthracis, Sterne 34F2, J774.A1, read-out: IC50.

For orientation: IC50 means the midpoint of a concentration-inhibition curve.

As to `CN(C)c1ncnc2c1ncn2[C@@H]1O[C@H](CO)[C@@H](O)[C@H]1O`, the Activity result in series [1] is recorded as “Non-toxic”. Besides, the IC50 result in series [2] and in series [3] was “Not Active” throughout.

As for `Nc1ncc2ncn([C@@H]3O[C@H](CO)[C@@H](O)[C@H]3O)c2n1`, in series [1], the Activity result was “Non-toxic”. Moreover, the IC50 result in series [2] is “Not Active”; in series [3] (setting [4]), 380 µM.

Take `CCN(CC)c1ncnc2c1ncn2[C@@H]1O[C@H](CO)[C@@H](O)[C@H]1O`: the Activity entry in series [1] is given as “Non-toxic”. Also, the IC50 result was “Not Active” in series [2] and 310 µM in series [3] (setting [4]).

With `CCCN(CCC)c1ncnc2c1ncn2[C@@H]1O[C@H](CO)[C@@H](O)[C@H]1O`, the Activity result in series [1] is reported as “Non-toxic”. Besides, the IC50 entry in series [2] was “Not Active”; in series [3] (setting [4]) it was 760 µM.

For the molecule `OC[C@H]1O[C@@H](n2cnc3c(N4CCCCC4)ncnc32)[C@H](O)[C@@H]1O`, the Activity entry in series [1] is recorded as “Non-toxic”. The IC50 entry was “Not Active” in series [2] and 1090 µM in series [3] (setting [4]).

Regarding `CCOC(=O)C1CCCN(c2ncnc3c2ncn3[C@@H]2O[C@H](CO)[C@@H](O)[C@H]2O)C1` (stereo partly drawn), the Activity result in series [1] was “Non-toxic”. The IC50 result was “Not Active” in series [2] and 700 µM in series [3] (setting [4]).

Regarding `CC(=O)N1CCN(c2ncnc3c2ncn3[C@@H]2O[C@H](CO)[C@@H](O)[C@H]2O)CC1`, in series [1], the Activity entry is “Non-toxic”. The results for the 50% inhibitory concentration (IC50) entry in series [2] and in series [3] (setting [4]) were “Not Active” and 50 µM, respectively.

Regarding `C[n+]1cn([C@@H]2O[C@H](CO)[C@@H](O)[C@H]2O)c2nc[nH]c(=O)c21`, in series [1], the Activity result was “Non-toxic”. Also, the 50% inhibitory concentration (IC50) entry in series [2] and in series [3] was “Not Active” in each case.

Turning to `N#Cc1ncnc2nc[nH]c12`, the Activity entry in series [1] is on record as “Non-toxic”. The IC50 result in series [2] and in series [3] was “Not Active” in each case.

`Nc1nc(Cl)c2ncn([C@@H]3O[C@H](CO)[C@@H](O)[C@H]3O)c2n1`: the Activity entry in series [1] is reported as “Non-toxic”. Besides, the IC50 worked out at 190 µM in series [2] (setting [5]) and 890 µM in series [3] (setting [4]).

Take `Nc1nc(N)c2ncn([C@@H]3O[C@H](CO)[C@@H](O)[C@H]3O)c2n1`: the Activity entry in series [1] is given as “Non-toxic”. The figures for the half-inhibitory concentration (IC50) entry in series [2] and in series [3] (setting [4]) were “Not Active” and 700 µM, respectively.

Take `CNc1ncnc2c1ncn2[C@@H]1O[C@H](CO)[C@@H](O)[C@H]1O`: the Activity result in series [1] is given as “Non-toxic”. The values for the IC50 entry in series [2] and in series [3] (setting [4]) were “Not Active” and 190 µM, respectively.

For `CSc1ncnc2c1ncn2[C@@H]1O[C@H](CO)[C@@H](O)[C@H]1O`, the Activity result in series [1] was “Non-toxic”. In addition, the IC50 result was “Not Active” in series [2] and 320 µM in series [3] (setting [4]).

As to `OC[C@H]1O[C@@H](n2cnc3c(Cl)ncnc32)[C@H](O)[C@@H]1O`, the Activity entry in series [1] was “Non-toxic”. In addition, the 50% inhibitory concentration (IC50) entry in series [2] and in series [3] was “Not Active” each time.

Regarding `COc1nc(N)nc2c1ncn2[C@@H]1O[C@H](CO)[C@@H](O)[C@H]1O`, the Activity result in series [1] is “Non-toxic”. The IC50 entry was “Not Active” in series [2] and 350 µM in series [3] (setting [4]).

Turning to `CSc1nc2ccccc2[nH]1`, the Activity entry in series [1] is “Non-toxic”. The IC50 entry in series [2] and in series [3] was “Not Active” in each case.

Regarding `Sc1nc2ccccc2[nH]1` [2-MERCAPTOBENZIMIDAZOLE], the Activity result in series [1] was “Non-toxic”. In addition, the IC50 entry in series [2] and in series [3] was “Not Active” each time.

With `c1ccc(CNc2ncnc3nc[nH]c23)cc1` [6-BENZYLAMINOPURINE], the Activity result in series [1] is recorded as “Non-toxic”. The IC50 result was “Not Active” in series [2] and 1550 µM in series [3] (setting [4]).

Take `OC[C@H]1O[C@@H](n2cnc3c(SCc4ccccc4)ncnc32)[C@H](O)[C@@H]1O` [6-BENZYLTHIOINOSINE]: in series [1], the Activity entry is “Non-toxic”. In addition, the IC50 came out at 1040 µM in series [2] (setting [5]) and 50 µM in series [3] (setting [4]).

`Nc1nc(Cl)c2nc[nH]c2n1` [6-CHLOROGUANINE]: the Activity result in series [1] was “Non-toxic”. In addition, the figures for the IC50 in series [2] (setting [5]) and in series [3] were 200 µM and “Not Active”, respectively.

For the molecule `Nc1ncnc2c1ncn2[C@@H]1O[C@H](CO)[C@@H](O)[C@H]1O` [ADENOSINE], the Activity result in series [1] is “Non-toxic”. Moreover, the concentration for half-maximal inhibition (IC50) entry in series [2] and in series [3] was “Not Active” each time.

Regarding `O=c1ncnc2n([C@H]3O[C@@H](CO)[C@H](O)[C@@H]3O)[nH]cc1-2` [ALLOPURINOL RIBOSIDE], the Activity entry in series [1] is recorded as “Non-toxic”. The values for the IC50 in series [2] (setting [5]) and in series [3] were 650 µM and “Not Active”, respectively.

Regarding `Oc1ncnc2[nH]ncc12` [ALLOPURINOL], the Activity result in series [1] is “Non-toxic”. Moreover, the IC50 result in series [2] and in series [3] was “Not Active” each time.

Take `C[C@@H](N)C(=O)O` [D-ALANINE]: the Activity entry in series [1] is on record as “Non-toxic”. The IC50 in series [2] (setting [5]) and in series [3] (setting [4]) was 20 µM each time.

As to `Nc1nc2c(ncn2COC(CO)CO)c(=O)[nH]1` [GANCICLOVIR], in series [1], the Activity result is recorded as “Non-toxic”. For the same molecule, the IC50 result in series [2] and in series [3] was “Not Active” each time.

Turning to `Nc1nc2c(ncn2[C@@H]2O[C@H](CO)[C@@H](O)[C@H]2O)c(=O)[nH]1` [GUANOSINE], the Activity result in series [1] was “Non-toxic”. For the same molecule, the IC50 entry in series [2] and in series [3] was “Not Active” in each case.

As for `OC[C@H]1O[C@@H](n2cnc3c(O)ncnc32)[C@H](O)[C@@H]1O` [INOSINE], the Activity result in series [1] was “Non-toxic”.

As to `Nc1nc(=O)[nH]c2c1ncn2[C@@H]1O[C@H](CO)[C@@H](O)[C@H]1O` [ISOGUANOSINE], the Activity result in series [1] was “Non-toxic”. In addition, the half-maximal inhibitory concentration (IC50) result in series [2] and in series [3] was “Not Active” in each case.

As to `Sc1ncnc2nc[nH]c12` [MERCAPTOPURINE ANHYDROUS], in series [1], the Activity result was “Non-toxic”. The 50% inhibitory concentration (IC50) was 400 µM in series [2] (setting [5]) and “Not Active” in series [3].

Consider `OC[C@H]1O[C@@H](n2cnc3cncnc32)[C@H](O)[C@@H]1O` [NEBULARINE], for which the Activity result in series [1] is listed as “Non-toxic”. The IC50 result in series [2] and in series [3] was “Not Active” in each case.

As to `CC(C)=CCNc1ncnc2c1ncn2[C@@H]1O[C@H](CO)[C@@H](O)[C@H]1O` [RIBOPRINE], the Activity result in series [1] is listed as “Non-toxic”. Besides, the IC50 entry was “Not Active” in series [2] and 360 µM in series [3] (setting [4]).

With `Nc1nc2nc[nH]c2c(=S)[nH]1` [THIOGUANINE], the Activity entry in series [1] is reported as “Non-toxic”. Moreover, the figures for the IC50 in series [2] (setting [5]) and in series [3] were 2 µM and “Not Active”, respectively.

With `OC[C@H]1O[C@@H](n2cnc3c(S)ncnc32)[C@H](O)[C@@H]1O` [THIOINOSINE], the Activity result in series [1] was “Non-toxic”. For the same molecule, the IC50 in series [2] (setting [5]) is 40 µM; in series [3], “Not Active”.

Consider `Nc1ncnc2c1ccn2[C@@H]1O[C@H](CO)[C@@H](O)[C@H]1O` [TUBERCIDIN], for which the Activity result in series [1] is listed as “Non-toxic”. In addition, the IC50 result in series [2] and in series [3] was “Not Active” throughout.

Regarding `OC[C@H]1O[C@@H](n2cnc3c(O)nc(O)nc32)[C@H](O)[C@@H]1O` [XANTHOSINE], the Activity result in series [1] is “Non-toxic”. Also, the IC50 result in series [2] was “Not Active”; in series [3] (setting [4]), 7190 µM.
